Data reported in ChEMBL document CHEMBL4052812, “Imidazo[1,2-α]pyridines possess adenosine A1 receptor affinity for the potential treatment of cognition in neurological disorders” (Bioorg Med Chem Lett, 2017).

Assays:
Adenosine receptor A2a = Adenosine receptor A2a (Rattus norvegicus, UniProt P30543); assay: (§1) Displacement of [3H]-NECA from A2A receptor in rat striatal membrane in presence of A1 receptor agonist N6-cyclopentyladenosine; format: cell membranes, Striatum
In short: (§2)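 Competition binding against [3H]NECA (Kd 15.3 nM) on rat striatal membranes, with the A1 agonist CPA present to suppress A1 binding. Nonspecific binding set with 100 µM CPA. Eight concentrations from 0 to 100 µM. Ki from the IC50 of a sigmoidal fit, in triplicate, mean ± SEM. Otherwise percent displacement at 100 µM.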

[1] = target: Adenosine receptor A2a (Rattus norvegicus) (UniProt P30543); assay: as §1; format: cell membranes; set-up: concentration or dose not given beside the values; settings: Striatum, concentration not given here; in short: as §2
[2] = target: T1, Adenosine receptor A1 (Rattus norvegicus) (UniProt P25099); assay: (§3) Displacement of [3H]-DPCPX from A1 receptor in rat whole brain membrane; format: cell membranes; set-up: concentration or dose not given beside the values; settings: concentration not given here
T1 sequence (whole entry): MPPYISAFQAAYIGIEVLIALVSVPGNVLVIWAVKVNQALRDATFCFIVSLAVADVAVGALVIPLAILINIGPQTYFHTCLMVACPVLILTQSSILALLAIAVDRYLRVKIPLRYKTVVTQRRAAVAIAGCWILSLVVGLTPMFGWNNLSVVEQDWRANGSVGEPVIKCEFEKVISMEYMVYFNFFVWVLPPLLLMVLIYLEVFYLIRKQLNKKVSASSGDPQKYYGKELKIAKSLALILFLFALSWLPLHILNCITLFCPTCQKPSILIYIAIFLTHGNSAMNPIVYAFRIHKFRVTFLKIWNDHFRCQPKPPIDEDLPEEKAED
In short: (§4)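 Competition binding against [3H]DPCPX (Kd 0.36 nM) on rat whole brain membranes. Nonspecific binding set with 100 µM CPA. Eight test concentrations from 0 to 100 µM. IC50 from a sigmoidal fit of specific binding against log concentration, converted to Ki. Run in triplicate, mean ± SEM. Where no full curve was obtained, percent displacement of radioligand at 100 µM is given.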

Adenosine receptor A1 [3] = target: T2, Adenosine receptor A1 (Rattus norvegicus, UniProt P25099); assay: as §3; format: cell membranes; in short: as §4
T2 sequence (P25099 whole entry): T1 sequence (whole entry)

[4] = target: T3, Adenosine receptor A1 (Homo sapiens) (UniProt P30542); assay: Displacement of [3H]-DPCPX from recombinant human A1 receptor expressed in CHOK1 cells at 100 uM measured after 30 mins by liquid scintillation counting method relative to control; format: cell-based
T3 sequence (whole entry): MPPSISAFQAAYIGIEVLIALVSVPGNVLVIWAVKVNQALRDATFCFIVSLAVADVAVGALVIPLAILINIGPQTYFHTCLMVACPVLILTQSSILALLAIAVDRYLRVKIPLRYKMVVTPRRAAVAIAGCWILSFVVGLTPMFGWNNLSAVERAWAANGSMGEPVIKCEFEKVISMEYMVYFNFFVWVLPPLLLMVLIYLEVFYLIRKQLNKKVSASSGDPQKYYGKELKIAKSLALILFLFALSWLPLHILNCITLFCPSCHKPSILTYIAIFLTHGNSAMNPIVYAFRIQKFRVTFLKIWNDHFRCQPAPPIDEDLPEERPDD

[5] = target: T1, Adenosine receptor A1 (Rattus norvegicus); assay: Ratio of Ki for adenosine receptor A1 in rat brain membrane in presence of GTP to Ki for adenosine receptor A1 in rat brain membrane in absence of GTP; format: cell membranes
In short: (§5)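 GTP shift test on rat whole brain membranes. [3H]DPCPX binding is run without GTP and with 100 µM GTP added. Ki is taken from a sigmoidal competition curve in each condition, in triplicate. The shift is Ki with GTP divided by Ki without GTP.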

Adenosine receptor A1 [6] = target: T2, Adenosine receptor A1; assay: Displacement of [3H]-DPCPX from A1 receptor in rat whole brain membrane assessed as effect on GTP shift in presence of 100 uM GTP; format: cell membranes; in short: as §5
[7] = Displacement of [3H]CGS21680 from A2A receptor in bovine striatal membrane; format: cell membranes, Bos taurus, Striatum

Chain of Adenosine receptor A2a (P30543 whole entry): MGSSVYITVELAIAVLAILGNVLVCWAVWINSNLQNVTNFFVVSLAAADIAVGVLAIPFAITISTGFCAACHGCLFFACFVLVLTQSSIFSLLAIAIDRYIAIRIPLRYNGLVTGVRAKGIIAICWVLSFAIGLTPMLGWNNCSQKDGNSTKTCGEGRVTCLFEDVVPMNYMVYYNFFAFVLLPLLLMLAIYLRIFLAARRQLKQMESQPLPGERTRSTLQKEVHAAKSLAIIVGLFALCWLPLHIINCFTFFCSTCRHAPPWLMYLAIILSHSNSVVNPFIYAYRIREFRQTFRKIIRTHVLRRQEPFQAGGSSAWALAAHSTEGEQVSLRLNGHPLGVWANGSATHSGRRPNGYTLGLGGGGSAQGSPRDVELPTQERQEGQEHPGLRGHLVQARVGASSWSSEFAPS
Chain of Adenosine receptor A2a (Rattus norvegicus) (P30543 whole entry): as above

Row | Ki (Adenosine receptor A2a) [µM] | inhibition [1] [%] | inhibition [2] [%] | Ki (Adenosine receptor A1 [3]) [µM] | inhibition [4] [%] | Ratio Ki [5] | Ki (Adenosine receptor A1 [6]) [µM] | Ki [7] [µM] | Structure (SMILES)
1 | > 100 | 86 | 52 | > 100 |  |  |  |  | Nc1c(-c2ccccc2)nc2ccccn12
2 | > 100 | 83 |  | 2.06 |  | 0.97 | 2 |  | Cc1ccc(-c2nc3ccccn3c2NC2CCCCC2)cc1
3 | > 100 | 55 |  | 7.61 |  |  |  |  | COc1ccc(-c2nc3ccccn3c2NC2CCCCC2)cc1
4 | > 100 | 64 | 61 | > 100 |  |  |  |  | Clc1ccc(-c2nc3ccccn3c2NC2CCCCC2)cc1
5 | > 100 | 54 |  | 3.9 |  |  |  |  | Brc1ccc(-c2nc3ccccn3c2NC2CCCCC2)cc1
6 | > 100 | 74 | 76 | > 100 |  |  |  |  | FC(F)(F)c1ccc(-c2nc3ccccn3c2NC2CCCCC2)cc1
7 | > 100 | 77 | 57 | > 100 |  |  |  |  | c1ccc(-c2nc3ccccn3c2NC2CCCCC2)cc1
8 | > 100 | 27 |  | 5.53 |  |  |  |  | Oc1ccc(-c2nc3ccccn3c2NC2CCCCC2)cc1
9 | > 100 | 69 | 99 | > 100 |  |  |  |  | O=[N+]([O-])c1ccc(-c2nc3ccccn3c2NC2CCCCC2)cc1
10 | > 100 | 90 | 63 | > 100 |  |  |  |  | Fc1ccc(-c2nc3ccccn3c2NC2CCCCC2)cc1

Second part, the compound before the results:

Row | Structure (SMILES) | Ki (Adenosine receptor A2a) [µM] | inhibition [1] [%] | inhibition [2] [%] | Ki (Adenosine receptor A1 [3]) [µM] | inhibition [4] [%] | Ratio Ki [5] | Ki (Adenosine receptor A1 [6]) [µM] | Ki [7] [µM]
11 | c1ccn2ccnc2c1 | > 100 | 75 | 100 | > 100 |  |  |  | 
12 | c1ccc(CNc2c(-c3ccccc3)nc3ccccn23)cc1 |  |  |  |  | 89 |  |  | 
13 | CC(=O)Nc1nc(-c2ccccc2)nc2nc(C)cn12 |  |  |  |  |  |  |  | > 10
14 | Oc1ccc(-c2cn3ccccc3n2)cc1 | > 100 | 85 | 47 | > 100 |  |  |  | 
15 | O=C(Nc1nc(-c2ccccc2)nc2nc(-c3ccccc3)cn12)C1CCCC1 |  |  |  |  |  |  |  | 2.5
16 | c1ccc(-c2cn3ccccc3n2)cc1 | > 100 | 52 | 49 | > 100 |  |  |  | 
17 | COc1ccc(-c2cn3ccccc3n2)cc1 | > 100 | 61 | 76 | > 100 |  |  |  | 
18 | CC(=O)CNc1nc(-c2ccccc2)nc2nc(C)cn12 |  |  |  |  |  |  |  | > 10
19 | Brc1ccc(-c2cn3ccccc3n2)cc1 | > 100 | 87 | 86 | > 100 |  |  |  | 
